S100A4 MyoIIA: blocks human S100A4 binding to myosin IIA peptide; hit rate 0.14% among 360,000; inhibition, % at 10.7 µM; P26447; S100A4/TAMRA-MyoIIA peptide fluorescence polarization; AID 652163;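 active means mean inhibition of at least 70% across replicates, with every replicate also reaching that level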
Target sequence (P26447 whole entry, looked up): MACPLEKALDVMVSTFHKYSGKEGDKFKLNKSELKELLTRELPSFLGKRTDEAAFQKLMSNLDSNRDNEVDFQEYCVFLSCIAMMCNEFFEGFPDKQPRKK
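System – human S100A4 monomer protein, biochemical binding assay · Buffer or medium – Calcium-containing HEPES buffer, pH 7.2 · Timing – 5 min between mix addition and reading · Also added – TAMRA-labelled myosin IIA heavy-chain peptide probe, 5 nM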
MLL AF4-AF9 inh: inhibitors of human MLL-AF4/AF9 interaction; P42568; AlphaScreen, biotin-AF4 peptide binding to FLAG-AF9; inhibition, % at 10 µM; hit rate 0.47% among 350,000;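 active means every replicate reaching a set inhibition limit, whatever the replicate mean, cut at about 25% in these data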;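 further: 0% = plate neutral control median and 100% = total signal loss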
RAD52 anneal inh: inhibitors of human RAD52 DNA annealing; P43351; recombinant RAD52 DNA annealing, FRET fluorescence; inhibition, % at 18.7 µM; hit rate 0.46% among 360,000; AID 651710;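 active means every replicate showing at least 50% inhibition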
Target sequence (P43351 whole entry, looked up): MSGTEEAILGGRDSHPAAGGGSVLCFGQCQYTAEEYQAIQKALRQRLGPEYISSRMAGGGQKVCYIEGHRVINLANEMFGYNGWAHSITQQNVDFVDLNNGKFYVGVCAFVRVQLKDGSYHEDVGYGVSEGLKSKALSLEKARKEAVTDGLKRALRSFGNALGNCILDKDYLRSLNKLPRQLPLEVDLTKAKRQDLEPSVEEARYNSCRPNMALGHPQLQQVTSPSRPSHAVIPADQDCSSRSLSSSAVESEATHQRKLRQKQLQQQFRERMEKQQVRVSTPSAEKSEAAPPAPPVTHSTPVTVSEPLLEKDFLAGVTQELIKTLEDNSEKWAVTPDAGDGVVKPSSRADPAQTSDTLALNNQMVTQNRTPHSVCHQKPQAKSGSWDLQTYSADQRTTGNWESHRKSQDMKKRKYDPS
RAD54 inh: inhibitors of human RAD54 branch migration | AID 602329 | Q92698 | RAD54 Holliday junction branch migration, FAM/BHQ fluorescence | inhibition, % at 10.4 µM | hit rate 0.14% among 360,000;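 active means mean normalized replicate activity at least 40 and at least half of replicates scoring 40 or more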;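 further: 0% = median of neutral control wells and 100% = median of positive control wells; inhibitors cause a drop in the FAM fluorescence signal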
INS-1E GSIS act: primary screen for activators of insulin secretion dependent on glucose, INS-1E cells, GLuc reporter luminescence. INS-1E GLuc reporter insulin secretion, 2-3 h. hit rate 0.61% among 370,000. AID 743287. activation, % at 16.6 µM;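 active means lowest replicate activation of at least 40%, so every replicate reaches that level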;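 further: 0% = median of neutral control wells and 100% = median of IBMX positive control wells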
Starred values were filed as active, the others as inactive; nt = no result given. An excerpt weighted towards active compounds, which were near 1.3% of everything screened.

SMILES | S100A4 MyoIIA | MLL AF4-AF9 inh | RAD52 anneal inh | RAD54 inh | INS-1E GSIS act
CCOc1ccccc1/C=N/N1CCN(Cc2ccccc2)CC1 | -3 | 28* | 3 | 2 | -7
N#C[C@@H]1[C@H](c2ccccc2)[C@H](CO)N1C(=O)c1ccccc1F | 3 | -2 | -5 | 6 | -6
CCCn1nc(C(=O)NC2CCCC2)c2ccccc2c1=O | -5 | -1 | -5 | -7 | 58*
COc1cc(/C(C)=N\NC(=O)CSc2nc3ccccc3n2C)ccc1O | -2 | 6 | -1 | 9 | 42*
O=C(O)CCNC(=O)c1ccccc1 | 12 | -2 | -3 | 0 | nt
CC(=O)N1CCN(c2nnc(-c3ccc(C)cc3)c3ccccc23)CC1 | -4 | -2 | -9 | nt | 41*
Cc1ccc(-c2ccc([C@@H]3[C@H](CO)N4CCCCN(S(=O)(=O)c5cccc(C)c5)C[C@@H]34)cc2)cc1 | 0 | -7 | 69* | 0 | nt
O=C(C[C@@H]1CC[C@@H](NC(=O)NC2CCCC2)[C@H](CO)O1)NCc1ccc(F)cc1 | 120* | -4 | 3 | 2 | 12
COc1ccc(S(=O)(=O)N2CCCCC2)cc1NC(=O)C1CCCC1 | -1 | 2 | -10 | -1 | 52*
C[C@@H]1CCCCO[C@@H](CN(C)Cc2ccc(C(=O)O)cc2)[C@@H](C)CN([C@@H](C)CO)C(=O)c2cc(NS(=O)(=O)c3ccc(F)cc3)ccc2O1 | 9 | 1 | 13 | -9 | 3
c1ccc(CCN2CCN=C2Nc2ccccc2)cc1 | -1 | -8 | -3 | -6 | 42*
COc1ccc(CN(C)C[C@H]2OCCCC[C@H](C)Oc3ccc(NC(=O)Nc4ccc5c(c4)OCO5)cc3C(=O)N([C@@H](C)CO)C[C@@H]2C)cc1 | 29 | 22 | 28 | 0 | -33
Cc1cc(-c2nn(-c3ccccc3F)cc2CN2CCN(c3ccncc3)CC2)c(C)s1 | -18 | 32* | 47 | 13 | 60
COCC(=O)N1CC2(CN(C(C)=O)C2)c2c([nH]c3cc(OC)ccc23)[C@@H]1CO | nt | -2 | nt | nt | 11
c1ccc(-c2nnc3n2-c2ccccc2SC3)cc1 | 2 | -3 | -2 | nt | 58*
CSc1nc(NCC(C)C)c2c3c(sc2n1)CN(C)CC3 | nt | nt | nt | 21 | nt
COc1cccc(S(=O)(=O)N2C[C@H](O)COC[C@H]3O[C@@H](CC(=O)NCCCN4CCOCC4)CC[C@@H]32)c1 | 7 | -1 | -4 | 4 | 3
CCOc1cc(/C=N/NC(=O)CCn2nc(C)cc2C)ccc1O | 0 | 2 | -16 | nt | 53*
C[C@H]1CN([C@@H](C)CO)S(=O)(=O)c2ccc(C#CC3CCCCC3)cc2O[C@H]1CN(C)C | 9 | 12 | 53* | 11 | 1
CC(CCC(=O)NN)C1CCC2C3CCC4CC(O)CCC4(C)C3CCC12C (centres undefined) | -3 | -4 | -7 | nt | nt
COc1cc2c(cc1OC)CN(c1nc(CN3CCCCC3)nc3sc4c(c13)CCCC4)CC2 | nt | nt | nt | nt | -13
C[C@@H]1CN([C@H](C)CO)C(=O)c2cc(NC(=O)Nc3ccc(C(F)(F)F)cc3)ccc2O[C@@H](C)CCCCO[C@H]1CN(C)Cc1ccc(Cl)c(Cl)c1 | 26 | 0 | 7 | 3 | 8
CCOc1ccc(-n2c(SCC(=O)Nc3nccs3)nc3c(c2=O)SCC3)cc1 | 2 | -9 | -19 | 7 | nt
CC(C)(C)c1ccc(C(=O)NCCC(=O)NC2=NCCS2)cc1 | 0 | 29* | -8 | -7 | 11
C[C@H](CO)N1C[C@H](C)[C@@H](CN(C)Cc2ccc(C(=O)Nc3ccccc3N)cc2)Oc2ccc(NC(=O)Cc3cn(C)c4ccccc34)cc2CC1=O | -4 | 0 | 61* | 4 | -4
SMILES | S100A4 MyoIIA | MLL AF4-AF9 inh | RAD52 anneal inh | RAD54 inh | INS-1E GSIS act
O=C(CN1CCOCC1)N[C@H]1CC[C@@H](CCn2cc(C3CC3)nn2)O[C@H]1CO | 1 | -1 | 11 | 3 | -1
O=C(Nc1nnc(S(=O)(=O)N2CCOCC2)s1)c1ccccc1 | 1 | 47* | -10 | -12 | nt
CNC[C@@H]1Oc2ccc(NS(=O)(=O)c3ccc(OC)cc3)cc2CC(=O)N([C@@H](C)CO)C[C@H]1C | 2 | -4 | -10 | -1 | -3
CCCN1[C@@H]2c3ccc(-c4cccnc4)c(=O)n3C[C@@H]2[C@@H](CO)[C@@H]1C(=O)OC | 23 | -6 | -39 | nt | 10
CC(C)NC(=O)N(C)C[C@@H]1Oc2ccc(NC(=O)CCN3CCOCC3)cc2C(=O)N([C@@H](C)CO)C[C@@H]1C | -3 | -14 | -9 | -4 | 5
CCCN(CC(=O)Nc1ccccc1OC)C(=O)C1CCCC1 | -10 | -3 | -8 | -11 | 10
CN(C)C(=O)C[C@@H]1CC[C@@H]2[C@H](COC[C@H](O)CN2C(=O)c2ccncc2)O1 | -9 | 8 | 70* | 2 | 14
CC(=O)N(C)C[C@@H]1OCc2ccccc2-c2c(n(C)c3ccccc23)C(=O)N([C@H](C)CO)C[C@H]1C | 13 | -3 | 5 | 1 | 5
Cc1ncc([N+](=O)[O-])n1CC(=O)Nc1ccccc1F | -2 | -2 | 0 | 5 | 10
C[C@H]1CN([C@@H](C)CO)C(=O)c2cc(C#CCc3ccccc3)cnc2O[C@@H]1CN(C)C(=O)C1CC1 | 4 | -6 | 12 | 5 | 72*
C[C@H]1CCCCO[C@H](CN(C)Cc2ccncc2)[C@@H](C)CN([C@@H](C)CO)C(=O)c2cc(NC(=O)c3ccncc3)ccc2O1 | -3 | -2 | 1 | -8 | 2
CC(=O)Nc1ccc(Nc2ncnc(N)c2[N+](=O)[O-])cc1 | 3 | 50* | -8 | nt | 4
CN(CCc1ccccc1)C(=O)c1ccc(NC(=O)Cc2cccc(NC(=O)C3CCN(C(=O)C4CCCC4)CC3)c2)cc1 | 1 | 3 | -3 | 7 | 0
CC(=O)N1CC(=O)N2[C@H](CO)[C@H](c3ccc(C#CC(C)C)cc3)[C@@H]2C1 | 11 | 2 | -3 | nt | 6
Oc1ccc(-c2nc3c4c(ncn3n2)-c2ccccc2CC42CCCC2)cc1 | nt | nt | nt | nt | 190*

Assay outcomes as filed in PubChem.
